What was measured:
[1] = Selectivity index, ratio of CC50 for human HepG2 cells in presence of 1% FBS to MIC for Acinetobacter baumannii ATCC 19606; format: toxicity; settings: read-out: Selectivity Index
[2] = Selectivity index, ratio of CC50 for human HepG2 cells in presence of 1% FBS to MIC for Klebsiella pneumoniae isolate 224-11-C; format: toxicity; settings: read-out: Selectivity Index
[3] = Selectivity index, ratio of CC50 for human HepG2 cells in presence of 1% FBS to MIC for vancomycin-intermediate Staphylococcus aureus ATCC 700698; format: toxicity; settings: read-out: Selectivity Index
Outline: (§1)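 Selectivity index is CC50 (1% FBS) divided by MIC. […] They then got compound at 300 to 0.14 µM (3-fold steps) for 24 h at 37 °C, 5% CO2. Resazurin (10 µM, 2 h) was read at ex/em 560/590 in duplicate wells. For MIC, CLSI broth microdilution was run in CaMHB with ~10^6 cfu/mL inoculum and 0–128 µM compound.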

Klebsiella pneumoniae [4] = assay: Antibacterial activity against Klebsiella pneumoniae isolate 248-33-D after 18 hrs by broth microdilution method; format: functional
Outline: (§2)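 Broth microdilution per CLSI in cation-adjusted Mueller-Hinton broth. 100 µL inoculum (~10^6 cfu/mL in CaMHB) mixed with 100 µL CaMHB containing compound, 0 to 128 µM. Incubated 18 h at 37 °C. MIC taken as the lowest concentration with no visible growth. Polymyxin B served as positive control. Isolates were stored at -80 °C in tryptone soy broth with 20% glycerol.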

Escherichia coli [5] = assay: Antibacterial activity against Escherichia coli N2381 after 18 hrs by broth microdilution method; format: functional; settings: N2381, 18 h; outline: as §2
Acinetobacter baumannii [6] = assay: Antibacterial activity against Acinetobacter baumannii ATCC 19606 col10 after 18 hrs by broth microdilution method; format: functional; settings: ATCC 19606 = CIP 70.34 = JCM 6841 col10, 18 h; outline: as §2
[7] = Selectivity index, ratio of CC50 for human HepG2 cells in presence of 1% FBS to MIC for Klebsiella pneumoniae isolate 248-33-D; format: toxicity; settings: read-out: Selectivity Index
Staphylococcus aureus [8] = assay: Antibacterial activity against vancomycin-resistant Staphylococcus aureus ATCC 700699 after 18 hrs by broth microdilution method; format: functional; settings: ATCC 700699, 18 h; outline: as §2
Klebsiella pneumoniae [9] = assay: Antibacterial activity against Klebsiella pneumoniae isolate M320445 after 18 hrs by broth microdilution method; format: functional; settings: isolate M320445, 18 h; outline: as §2
Pseudomonas aeruginosa [10] = assay: Antibacterial activity against Pseudomonas aeruginosa isolate 18878B klon 1 after 18 hrs by broth microdilution method; format: functional; settings: isolate 18878B klon 1, 18 h; outline: as §2
[11] = Selectivity index, ratio of CC50 for human HepG2 cells in presence of 1% FBS to MIC for Pseudomonas aeruginosa isolate 19147nm; format: toxicity; settings: read-out: Selectivity Index; outline: as §1
Escherichia coli [12] = assay: Antibacterial activity against Escherichia coli N4149 after 18 hrs by broth microdilution method; format: functional; settings: N4149, 18 h; outline: as §2
[13] = Selectivity index, ratio of CC50 for human HepG2 cells in presence of 1% FBS to MIC for Escherichia coli N11281; format: toxicity; settings: read-out: Selectivity Index
Klebsiella pneumoniae [14] = assay: Antibacterial activity against Klebsiella pneumoniae isolate 1 after 18 hrs by broth microdilution method; format: functional; settings: isolate 1, 18 h; outline: as §2
[15] = Selectivity index, ratio of CC50 for human HepG2 cells in presence of 1% FBS to MIC for Acinetobacter baumannii ATCC 19606 col10; format: toxicity; settings: read-out: Selectivity Index
[16] = Cytotoxicity against human HepG2 cells after 24 hrs in presence of 1% FBS by resazurin dye based assay; format: cell-based
Outline: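 HepG2 cells seeded at 4000/well in DMEM with 1% FBS and allowed to attach for 24 h at 37 °C, 5% CO2. Compounds added from 300 to 0.14 µM in 3-fold steps and incubated 24 h. 10 µM resazurin added for 2 h, fluorescence read at ex/em 560/590. Percent viability computed relative to untreated and negative controls, duplicate wells.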

[17] = tested on: Mycobacterium tuberculosis; assay: Antimycobacterial activity against Mycobacterium tuberculosis H37Rv ATCC 25618 after 7 days by resazurin dye based assay; format: functional; settings: H37Rv ATCC 25618, 168 h
Outline: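 H37Rv grown at 37 °C in 7H9 with 10% ADC, 0.5% glycerol and 0.02% tyloxapol. Compounds serially diluted in water, 0 to 10 µM, in triplicate. Culture adjusted to OD600 0.001 and incubated 7 days at 37 °C. Resazurin (0.05% w/v) added for 4-24 h and fluorescence read at 590 nm. MIC is the lowest concentration giving complete growth inhibition versus untreated. Rifampicin served as control.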

Staphylococcus aureus [18] = assay: Antibacterial activity against vancomycin-intermediate Staphylococcus aureus ATCC 700698 after 18 hrs by broth microdilution method; format: functional; settings: ATCC 700698, 18 h; outline: as §2
Enterococcus faecium = assay: Antibacterial activity against vancomycin-resistant Enterococcus faecium ATCC 700221 after 18 hrs by broth microdilution method; format: functional; settings: ATCC 700221, 18 h; outline: as §2
Pseudomonas aeruginosa [19] = assay: Antibacterial activity against Pseudomonas aeruginosa isolate 19147nm after 18 hrs by broth microdilution method; format: functional; outline: as §2
[20] = Selectivity index, ratio of CC50 for human HepG2 cells in presence of 1% FBS to MIC for Pseudomonas aeruginosa ATCC 27853; format: toxicity; settings: read-out: Selectivity Index; outline: as §1
Pseudomonas aeruginosa [21] = assay: Antibacterial activity against Pseudomonas aeruginosa QLD PSA 1 after 18 hrs by broth microdilution method; format: functional; settings: QLD PSA 1, 18 h; outline: as §2
Escherichia coli [22] = assay: Antibacterial activity against Escherichia coli N11281 after 18 hrs by broth microdilution method; format: functional; settings: N11281, 18 h; outline: as §2
Acinetobacter baumannii [23] = assay: Antibacterial activity against Acinetobacter baumannii ATCC 17978 after 18 hrs by broth microdilution method; format: functional; settings: ATCC 17978, 18 h; outline: as §2
Klebsiella pneumoniae [24] = assay: Antibacterial activity against Klebsiella pneumoniae isolate 224-11-C after 18 hrs by broth microdilution method; format: functional; outline: as §2
[25] = Selectivity index, ratio of CC50 for human HepG2 cells in presence of 1% FBS to MIC for Pseudomonas aeruginosa isolate 18878B klon 1; format: toxicity; settings: read-out: Selectivity Index; outline: as §1
[26] = Selectivity index, ratio of CC50 for human HepG2 cells in presence of 1% FBS to MIC for Klebsiella pneumoniae isolate 1; format: toxicity; settings: read-out: Selectivity Index
[27] = Selectivity index, ratio of CC50 for human HepG2 cells in presence of 1% FBS to MIC for Escherichia coli N4149; format: toxicity; settings: read-out: Selectivity Index
[28] = Selectivity index, ratio of CC50 for human HepG2 cells in presence of 1% FBS to MIC for Pseudomonas aeruginosa isolate 912; format: toxicity; settings: read-out: Selectivity Index; outline: as §1
[29] = Selectivity index, ratio of CC50 for human HepG2 cells in presence of 1% FBS to IC50 for CQ-sensitive GFP-fused Plasmodium falciparum D10; format: toxicity; settings: read-out: Ratio IC50
Plasmodium falciparum = assay: Growth inhibition of CQ-sensitive GFP-fused Plasmodium falciparum D10 after 90 hrs by ethidium bromide staining based flow cytometry; format: functional, organism-based; settings: D10, 90 h
Outline: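 Parasites cultured in human O+ erythrocytes in RPMI-HEPES pH 7.4 with hypoxanthine, NaHCO3, gentamicin and 0.5% Albumax II under 1% O2/4% CO2 at 37 °C. Synchronised to rings with heparin plus sorbitol. Set up at 1% parasitaemia and 1% haematocrit with 10x compound added. Cultured 90 h to next-cycle trophozoites. Stained with 10 µg/mL ethidium bromide for 1 h, washed, parasitaemia counted by flow cytometry with GFP gating.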

COc1ccc2c(c1)[I+]c1ccccc1-2
selectivity ratio [1]: 0.39
selectivity ratio [2]: > 0.11
selectivity ratio [3]: 0.78
MIC (Klebsiella pneumoniae [4]): > 70 µM
MIC (Escherichia coli [5]): 35 µM
MIC (Acinetobacter baumannii [6]): 2.2 µM
selectivity ratio [7]: > 0.11
MIC (Staphylococcus aureus [8]): 8.7 µM
MIC (Klebsiella pneumoniae [9]): 70 µM
MIC (Pseudomonas aeruginosa [10]): 18 µM
selectivity ratio [11]: 0.81
MIC (Escherichia coli [12]): > 70 µM
selectivity ratio [13]: > 0.11
MIC (Klebsiella pneumoniae [14]): > 70 µM
selectivity ratio [15]: 3.1
CC50 at 24 h [16]: 6.8 µM
MIC [17]: 0.28 µM
MIC (Staphylococcus aureus [18]): 8.7 µM
MIC (Enterococcus faecium): 4.4 µM
MIC (Pseudomonas aeruginosa [19]): 8.7 µM
selectivity ratio [20]: > 0.11
MIC (Pseudomonas aeruginosa [21]): 70 µM
MIC (Escherichia coli [22]): > 70 µM
MIC (Acinetobacter baumannii [23]): 18 µM
MIC (Klebsiella pneumoniae [24]): > 70 µM
selectivity ratio [25]: 0.39
selectivity ratio [26]: > 0.11
selectivity ratio [27]: > 0.11
selectivity ratio [28]: > 0.11

Cc1ccc2c(c1)-c1ccccc1[I+]2
selectivity ratio [1]: 2.2
selectivity ratio [2]: > 0.52
selectivity ratio [3]: 2.2
MIC (Klebsiella pneumoniae [4]): 72 µM
MIC (Escherichia coli [5]): 72 µM
MIC (Acinetobacter baumannii [6]): 9 µM
selectivity ratio [7]: 0.52
MIC (Staphylococcus aureus [8]): 18 µM
MIC (Klebsiella pneumoniae [9]): 72 µM
MIC (Pseudomonas aeruginosa [10]): 9 µM
selectivity ratio [11]: 4.2
MIC (Escherichia coli [12]): > 72 µM
selectivity ratio [13]: 0.52
MIC (Klebsiella pneumoniae [14]): > 72 µM
selectivity ratio [15]: 4.2
CC50 at 24 h [16]: 37.5 µM
MIC [17]: 0.57 µM
MIC (Staphylococcus aureus [18]): 18 µM
MIC (Enterococcus faecium): 4.5 µM
MIC (Pseudomonas aeruginosa [19]): 9 µM
selectivity ratio [20]: > 0.52
MIC (Pseudomonas aeruginosa [21]): 36 µM
MIC (Escherichia coli [22]): 72 µM
MIC (Acinetobacter baumannii [23]): 9 µM
MIC (Klebsiella pneumoniae [24]): > 72 µM
selectivity ratio [29]: 500
selectivity ratio [25]: 4.2
selectivity ratio [26]: > 0.52
selectivity ratio [27]: > 0.52
IC50 (Plasmodium falciparum): 0.08 µM
selectivity ratio [28]: 4.2

Cc1cccc2c1-c1ccccc1[I+]2
selectivity ratio [1]: 1.2
selectivity ratio [2]: > 0.04
selectivity ratio [3]: 0.07
MIC (Klebsiella pneumoniae [4]): > 72 µM
MIC (Escherichia coli [5]): 18 µM
MIC (Acinetobacter baumannii [6]): 2.3 µM
selectivity ratio [7]: > 0.04
MIC (Staphylococcus aureus [8]): 36 µM
MIC (Klebsiella pneumoniae [9]): 36 µM
MIC (Pseudomonas aeruginosa [10]): 1.1 µM
selectivity ratio [11]: 4.6
MIC (Escherichia coli [12]): > 72 µM
selectivity ratio [13]: 0.14
MIC (Klebsiella pneumoniae [14]): 72 µM
selectivity ratio [15]: 1.2
CC50 at 24 h [16]: 2.6 µM
MIC [17]: 0.14 µM
MIC (Staphylococcus aureus [18]): 36 µM
MIC (Enterococcus faecium): 2.3 µM
MIC (Pseudomonas aeruginosa [19]): 0.57 µM
selectivity ratio [20]: 0.14
MIC (Pseudomonas aeruginosa [21]): 4.5 µM
MIC (Escherichia coli [22]): 18 µM
MIC (Acinetobacter baumannii [23]): 1.1 µM
MIC (Klebsiella pneumoniae [24]): > 72 µM
selectivity ratio [29]: 37
selectivity ratio [25]: 2.3
selectivity ratio [26]: 0.04
selectivity ratio [27]: > 0.04
IC50 (Plasmodium falciparum): 0.07 µM
selectivity ratio [28]: 2.3

Reference: ChEMBL document CHEMBL4145448, “Broad activity of diphenyleneiodonium analogues against Mycobacterium tuberculosis, malaria parasites and bacterial pathogens” (Eur J Med Chem, 2018)
